Assays:
22Rv1 [1] = assay: Inhibition of PI3K in human 22Rv1 cells assessed as reduction in phosphorylation of AKT at S473 incubated for 3 hrs by Western blot analysis; format: cell-based; conditions: dose <= 10.0 µM
Procedure, shortened: (§1)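 22Rv1 cells treated at the stated concentrations for 3 h and lysed in RIPA buffer with protease and phosphatase inhibitors. 25 μg protein separated by SDS-PAGE and blotted to PVDF. Probed overnight at 4 °C for phospho- and total mTOR, AKT (Ser473) and S6RP, with β-actin as loading control. Detected by ECL chemiluminescence.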

[2] = Selectivity ratio of IC50 for PSMA-negative human PC3 cells to IC50 for PSMA-positive human 22Rv1 cells
CWR22R [3] = assay: Antitumor activity against human 22Rv1 cells xenografted in Balb/c athymic nude mouse administered intraperitoneally once daily measured for 22 days; conditions: dose 10-20 mg/kg, route ip, time 22.0 day
Procedure, shortened: (§2)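 Male Balb/c athymic nude mice, 8–10 weeks old. Tumour cells taken from 22Rv1 donor tumours (grown to 1000 mm3) and implanted at 2 × 10^6 per mouse, subcutaneously in the right flank. Randomized at about 100 mm3. Compound given ip once daily in saline with 1% PEG400; vehicle group received the same. Tumour volume (1/2 × L × W2) and body weight measured twice weekly.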

[4] = Toxicity in Balb/c athymic nude mouse xenografted with human 22Rv1 cells assessed as body weight change at 10 to 20 mg/kg, ip qd measured for 22 days; format: organism-based; conditions: in vivo, 528 h, dose 10-20 mg/kg, time 22 day; procedure, shortened: as §2
LNCaP = assay: Antiproliferative activity against PSMA-positive human LNCaP cells incubated for 72 hrs by Cell Titer Glo assay; format: functional, cell-based
Procedure, shortened: (§3)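 Cells grown in RPMI 1640 with 10% FBS, seeded at 3 × 10^3 per well and left overnight, then exposed to a range of compound concentrations for 72 h. Viability read by CellTiter-Glo luminescence after 2 min shaking and 10 min at room temperature. IC50 calculated from the curves; mean of n = 3.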

[5] = Selectivity ratio of IC50 for PSMA-negative human PC-3 cells to IC50 for PSMA-positive human LNCaP cells; format: functional
Procedure, shortened: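 Ratio of PC3 IC50 to LNCaP IC50, both from 72 h CellTiter-Glo viability assays.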

CWR22R [6] = assay: Induction of cell cycle arrest in human 22Rv1 cells assessed as accumulation at G0/G1 phase incubated for 24 hrs by flow cytometry; format: functional, cell-based; conditions: dose <= 10.0 µM
Procedure, shortened: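 1 × 10^5 22Rv1 cells treated at several concentrations for 24 h, then fixed in ice-cold 70% ethanol. Stained with PI/RNase and analysed by flow cytometry with 488 nm excitation to give the percentage of cells in each cycle phase.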

CWR22R [7] = assay: Antiproliferative activity against PSMA-positive human 22Rv1 cells incubated for 72 hrs by Cell Titer Glo assay; format: functional, cell-based; conditions: 22Rv1, 72 h; procedure, shortened: as §3
[8] = molecular target: Phosphatidylinositol 4,5-bisphosphate 3-kinase catalytic subunit alpha isoform (Homo sapiens, UniProt P42336); assay: Inhibition of PI3Kalpha (unknown origin)
[9] = Toxicity in Balb/c athymic nude mouse xenografted with human 22Rv1 cells assessed as drug tolerance at 10 to 20 mg/kg, ip qd measured for 22 days; format: organism-based; conditions: in vivo, 528 h, dose 10-20 mg/kg, time 22 day; procedure, shortened: as §2
CWR22R [10] = assay: Antitumor activity against human 22Rv1 cells xenografted in Balb/c athymic nude mouse at 20 mg/kg, ip qd measured for 22 days relative to control; format: functional; conditions: 22Rv1, 528 h, time 22 day, read-out: TGI; procedure, shortened: as §2
22Rv1 [11] = assay: Inhibition of PI3K in human 22Rv1 cells assessed as reduction in phosphorylation of S6RP incubated for 3 hrs by Western blot analysis; format: cell-based; conditions: dose <= 10.0 µM; procedure, shortened: as §1
22Rv1 [12] = assay: Inhibition of PI3K in human 22Rv1 cells assessed as reduction in phosphorylation of mTOR incubated for 3 hrs by Western blot analysis; format: cell-based; conditions: dose <= 10.0 µM; procedure, shortened: as §1
PC-3 = assay: Antiproliferative activity against PSMA-negative human PC-3 cells incubated for 72 hrs by Cell Titer Glo assay; format: functional, cell-based; conditions: PC-3, 72 h; procedure, shortened: as §3

Phosphatidylinositol 4,5-bisphosphate 3-kinase catalytic subunit alpha isoform, sequence (P42336 whole entry, canonical isoform): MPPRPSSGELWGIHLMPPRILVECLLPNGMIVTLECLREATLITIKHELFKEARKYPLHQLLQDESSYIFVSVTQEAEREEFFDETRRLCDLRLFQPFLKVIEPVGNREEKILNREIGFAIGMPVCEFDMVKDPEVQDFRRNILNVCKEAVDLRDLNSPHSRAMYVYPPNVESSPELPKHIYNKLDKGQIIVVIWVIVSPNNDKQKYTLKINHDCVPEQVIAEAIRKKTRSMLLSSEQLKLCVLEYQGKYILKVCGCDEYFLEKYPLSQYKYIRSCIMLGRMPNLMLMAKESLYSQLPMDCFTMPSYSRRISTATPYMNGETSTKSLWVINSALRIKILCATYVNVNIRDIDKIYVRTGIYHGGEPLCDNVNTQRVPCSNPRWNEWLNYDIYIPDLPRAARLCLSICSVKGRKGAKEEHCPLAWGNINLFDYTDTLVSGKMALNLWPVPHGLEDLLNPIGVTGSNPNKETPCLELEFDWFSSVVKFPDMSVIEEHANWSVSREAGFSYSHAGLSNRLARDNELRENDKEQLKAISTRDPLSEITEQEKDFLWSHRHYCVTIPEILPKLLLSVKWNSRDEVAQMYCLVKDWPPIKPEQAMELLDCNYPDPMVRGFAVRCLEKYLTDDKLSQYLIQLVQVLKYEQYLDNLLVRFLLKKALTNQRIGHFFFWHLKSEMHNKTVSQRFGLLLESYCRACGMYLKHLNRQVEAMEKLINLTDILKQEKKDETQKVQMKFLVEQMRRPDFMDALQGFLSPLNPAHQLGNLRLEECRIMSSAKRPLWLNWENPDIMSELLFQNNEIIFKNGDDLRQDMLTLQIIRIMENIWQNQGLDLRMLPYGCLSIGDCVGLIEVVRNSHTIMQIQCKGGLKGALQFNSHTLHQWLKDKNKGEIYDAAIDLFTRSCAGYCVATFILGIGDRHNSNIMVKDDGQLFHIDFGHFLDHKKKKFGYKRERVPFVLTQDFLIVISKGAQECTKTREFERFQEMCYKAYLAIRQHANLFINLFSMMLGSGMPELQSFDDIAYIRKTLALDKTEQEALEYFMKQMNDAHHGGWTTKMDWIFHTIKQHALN

Compound	inhibition (22Rv1 [1])	Ratio IC50 [2]	Activity (CWR22R [3])	Activity [4]	IC50 (LNCaP) [µM]	Ratio IC50 [5]	Activity (CWR22R [6])	IC50 (CWR22R [7]) [µM]	IC50 [8] [µM]	Activity [9]	inhibition in vivo at 20 mg/kg (CWR22R [10]) [%]	inhibition (22Rv1 [11])	inhibition (22Rv1 [12])	IC50 (PC-3) [µM]
COc1ncc(-c2cc(OCCCC(=O)NC[C@H]3CC[C@@H](C(=O)N[C@@H](Cc4ccc5ccccc5c4)C(=O)NCCCC[C@H](NC(=O)N[C@@H](CCC(=O)O)C(=O)O)C(=O)O)CC3)c3ncnc(C)c3c2)cc1NS(=O)(=O)c1ccc(F)cc1F	Dose-dependent-effect	6	Dose-dependent-effect	Non-toxic	1.08	54	Dose-dependent-effect	9.68	0.0004	Non-toxic	53	Dose-dependent-effect	Dose-dependent-effect	57.8
NCCCC[C@H](NC(=O)N[C@@H](CCC(=O)O)C(=O)O)C(=O)O	–	–	–	–	> 100	–	–	–	–	–	–	–	–	–
